Laboratory results published in ChEMBL document CHEMBL4689842, “EUbOPEN Chemogenomics Library wave 1” (2021).

Test system: HEK-293T
Experiment: Multiplex assay against HEK293T;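 for Population Tubulin-Different-Phenotype (%): share of the cells with healthy nuclei that show this phenotype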
Type: toxicity, cell-based
Settings: human
Outline: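 Cells stained live at seeding with Hoechst33342, BioTracker Green Microtubule Cytoskeleton Dye, MitoTracker Red and Annexin V Alexa Fluor 680 were imaged on a CQ1 microscope at 37°C and 5% CO2 after compound addition. Their classification by CellPathfinder machine-learning gating ran from Hoechst high-intensity objects versus normal cells, to healthy, pyknosed or fragmented nuclei among normal cells, to mitotic or apoptotic among pyknosed cells. Tubulin, mitochondrial-mass and membrane-permeability phenotypes are per cents of healthy-nucleus cells.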

[1] = 12 h, 1 µM, compound concentration 1 uM, replicate 1
[2] = 12 h, 1 µM, compound concentration 1 uM, replicate 2
[3] = 12 h, 10 µM, compound concentration 10 uM, replicate 1
[4] = 12 h, 10 µM, compound concentration 10 uM, replicate 2
[5] = 24 h, 1 µM, compound concentration 1 uM, replicate 1
[6] = 24 h, 1 µM, compound concentration 1 uM, replicate 2
[7] = 24 h, 10 µM, compound concentration 10 uM, replicate 1
[8] = 24 h, 10 µM, compound concentration 10 uM, replicate 2

C=CC(=O)Nc1cccc(Sc2nc(Nc3ccc(N4CCN(C)CC4)cc3)ncc2Cl)c1
Population Apoptotic (%) [1]: 33%
Population Fragmented Nuclei (%) [1]: 28%
Population Healthy Nuclei (%) [1]: 14%
Population Hoechst High Intensity Objects (%) [1]: 16%
Population Membrane Permeable-Phenotype (%) [1]: 22%
Population Mitochondria Different-Phenotype (%) [1]: 15%
Population Mitotic Cells (%) [1]: 66%
Population Normal (%) [1]: 83%
Population Pyknosed Nuclei (%) [1]: 57%
Population Tubulin-Different-Phenotype (%) [1]: 58%
Total Cell Count [1]: 748
Population Apoptotic (%) [2]: 20%
Population Fragmented Nuclei (%) [2]: 4%
Population Healthy Nuclei (%) [2]: 64%
Population Hoechst High Intensity Objects (%) [2]: 10%
Population Membrane Permeable-Phenotype (%) [2]: 7%
Population Mitochondria Different-Phenotype (%) [2]: 44%
Population Mitotic Cells (%) [2]: 79%
Population Normal (%) [2]: 89%
Population Pyknosed Nuclei (%) [2]: 30%
Population Tubulin-Different-Phenotype (%) [2]: 98%
Total Cell Count [2]: 1010
Population Apoptotic (%) [3]: 21%
Population Fragmented Nuclei (%) [3]: 26%
Population Healthy Nuclei (%) [3]: 38%
Population Hoechst High Intensity Objects (%) [3]: 21%
Population Membrane Permeable-Phenotype (%) [3]: 10%
Population Mitochondria Different-Phenotype (%) [3]: 13%
Population Mitotic Cells (%) [3]: 78%
Population Normal (%) [3]: 78%
Population Pyknosed Nuclei (%) [3]: 35%
Population Tubulin-Different-Phenotype (%) [3]: 14%
Total Cell Count [3]: 476
Population Apoptotic (%) [4]: 6%
Population Fragmented Nuclei (%) [4]: 7%
Population Healthy Nuclei (%) [4]: 84%
Population Hoechst High Intensity Objects (%) [4]: 3%
Population Membrane Permeable-Phenotype (%) [4]: 5%
Population Mitochondria Different-Phenotype (%) [4]: 16%
Population Mitotic Cells (%) [4]: 93%
Population Normal (%) [4]: 96%
Population Pyknosed Nuclei (%) [4]: 7%
Population Tubulin-Different-Phenotype (%) [4]: 25%
Total Cell Count [4]: 1448
Population Apoptotic (%) [5]: 55%
Population Fragmented Nuclei (%) [5]: 34%
Population Healthy Nuclei (%) [5]: 26%
Population Hoechst High Intensity Objects (%) [5]: 14%
Population Membrane Permeable-Phenotype (%) [5]: 18%
Population Mitochondria Different-Phenotype (%) [5]: 12%
Population Mitotic Cells (%) [5]: 44%
Population Normal (%) [5]: 85%
Population Pyknosed Nuclei (%) [5]: 39%
Population Tubulin-Different-Phenotype (%) [5]: 52%
Total Cell Count [5]: 683
Population Apoptotic (%) [6]: 28%
Population Fragmented Nuclei (%) [6]: 6%
Population Healthy Nuclei (%) [6]: 63%
Population Hoechst High Intensity Objects (%) [6]: 10%
Population Membrane Permeable-Phenotype (%) [6]: 6%
Population Mitochondria Different-Phenotype (%) [6]: 63%
Population Mitotic Cells (%) [6]: 71%
Population Normal (%) [6]: 89%
Population Pyknosed Nuclei (%) [6]: 29%
Population Tubulin-Different-Phenotype (%) [6]: 97%
Total Cell Count [6]: 914
Population Apoptotic (%) [7]: 26%
Population Fragmented Nuclei (%) [7]: 18%
Population Healthy Nuclei (%) [7]: 64%
Population Hoechst High Intensity Objects (%) [7]: 12%
Population Membrane Permeable-Phenotype (%) [7]: 10%
Population Mitochondria Different-Phenotype (%) [7]: 12%
Population Mitotic Cells (%) [7]: 73%
Population Normal (%) [7]: 87%
Population Pyknosed Nuclei (%) [7]: 17%
Population Tubulin-Different-Phenotype (%) [7]: 30%
Total Cell Count [7]: 470
Population Apoptotic (%) [8]: 4%
Population Fragmented Nuclei (%) [8]: 20%
Population Healthy Nuclei (%) [8]: 76%
Population Hoechst High Intensity Objects (%) [8]: 4%
Population Membrane Permeable-Phenotype (%) [8]: 7%
Population Mitochondria Different-Phenotype (%) [8]: 2%
Population Mitotic Cells (%) [8]: 95%
Population Normal (%) [8]: 95%
Population Pyknosed Nuclei (%) [8]: 3%
Population Tubulin-Different-Phenotype (%) [8]: 19%
Total Cell Count [8]: 2375
